These results are taken from ChEMBL document CHEMBL1124081, “Synthesis and antiulcer activity of 5,11-dihydro[1]benzoxepino[3,4-b]pyridines” (J Med Chem, 1988).

Where “and” joins values, the source holds several entries; their conditions need not be identical. Equal values may be shown once. A value given as a limit tells only on which side of the number the result lay.

For orientation: inhibition in vivo means how much of the control response was suppressed. Higher therefore signals a strong effect. What is called inhibition is the change of the read-out against control, counted positive when it falls. By Ki is commonly meant the dissociation constant of the complex between target and ligand, obtained from inhibition or displacement. A high value points to lower affinity. As usually defined, the Inhibition is the relative decrease from the control value, in per cent.

Assay [1] deals with Rattus norvegicus. In words: Inhibition of stress-induced ulcer formation in rats by 10 mg/kg p.o. administration. The assay is classed as functional. The following applies: for inhibition in vivo at 10 mg/kg: Rattus norvegicus; for Inhibition: 10 mg/kg. The method, boiled down:
(§1)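 Rats, 190-210 g, fasted 17 h with water allowed. Compound given orally 10 min before stress, 0.5 mL/100 g. Restrained in stress cage and immersed in 23 ± 1 °C water for 7 h without food or water. CO2 kill, stomach opened along greater curvature, total glandular ulcer length (mm) measured. % inhibition = (control − treated)/control × 100. Student's t test.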

Assay [2] concerns Rattus norvegicus. In words: The antiulcer activity against stress-induced ulcer in rats by 30 mg/kg peroral administration. The assay is classed as functional. Particulars: route oral. The method, boiled down:
as §1

Assay [3] concerns the target T1, Muscarinic acetylcholine receptor (Rattus norvegicus) (UniProt P08482+P08483+P08485+P08911+P10980). Briefly: Percentage inhibition for Muscarinic acetylcholine receptor at concentration 10 e-6M. The assay is classed as protein assay. The method, boiled down:
(§2)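 Rat striatum homogenized in 10 vol distilled water, diluted to 200 vol of wet tissue weight with 50 mM Na-K phosphate buffer pH 7.4 (1 mL ≈ 5 mg wet tissue). [3H]quinuclidinyl benzilate (final 1.26 nM) plus drug in 10% ethanol, 37 °C for 60 min. Nonspecific binding defined with dexetimide (final 1 μM). Rapid GF/B filtration, three ice-cold buffer rinses, liquid scintillation counting.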

The target in assay [4] is T1, Muscarinic acetylcholine receptor (Rattus norvegicus). Briefly: Percentage inhibition for Muscarinic acetylcholine receptor at concentration 10 e-5M. The method, boiled down:
as §2

Assay [5] addresses Muscarinic acetylcholine receptor. Briefly: Binding affinity was measured for Muscarinic acetylcholine receptor. The assay is classed as protein assay. The method, boiled down: as §2
In assay [6] the target is T1, Muscarinic acetylcholine receptor (Rattus norvegicus). Briefly: Percentage inhibition […] concentration 10 e-5M. In kind it is protein assay.

For `CN1CCN(CC(=O)N2c3ccccc3C(=O)Nc3cccnc32)CC1` [PIRENZEPINE], in the assay with Rattus norvegicus [1] (po), the inhibition in vivo at 10 mg/kg is under 67%. This molecule also gave an inhibition in vivo at 30 mg/kg in the assay on Rattus norvegicus [2] of under 86%.
`CC1CC[C@H](C)N1CCNC1c2ccccc2OCc2ncccc21` (stereo not given in full): testing at 10 mg/kg with Rattus norvegicus [1] (po) gave an inhibition in vivo of 64%. This molecule returned an inhibition in vivo at 30 mg/kg in the assay with Rattus norvegicus [2] of 69%.
`Cc1ccc2c(c1)C(N1CCN(C)CC1)c1cccnc1CO2` (stereo not given) displayed an inhibition in vivo at 30 mg/kg in the assay with Rattus norvegicus [2] of 7%.
`CC1CCC(C)N1CCNC1c2ccccc2OCc2ncccc21` (stereo not given): at 10 mg/kg the inhibition in vivo in the assay on Rattus norvegicus [1] (po) was 67%. This molecule returned an inhibition in vivo at 30 mg/kg with Rattus norvegicus [2] of 94%.
`c1ccc2c(c1)OCc1ncccc1C2NCCN1CCCC1` (stereo not given) had an inhibition in vivo at 10 mg/kg with Rattus norvegicus [1] (po) of 68%. Besides, at 30 mg/kg the inhibition in vivo in the assay on Rattus norvegicus [2] was 72%.
In turn, `CN1CCN(CC(=O)NC2c3ccccc3OCc3ncccc32)CC1` (stereo not given) gave an inhibition in assay [3] of 3%. In the assay on Rattus norvegicus [1] (po), the inhibition in vivo at 10 mg/kg stood at 31%. This molecule came in with an inhibition in vivo at 30 mg/kg with Rattus norvegicus [2] of under 56%.
For `CCNCCNC1c2ccccc2OCc2ncccc21` (stereo not given), the inhibition in vivo at 30 mg/kg in the assay with Rattus norvegicus [2] was under 55%.
For the molecule `CN(C)CCNC1c2ccccc2OCc2ncccc21` (stereo not given), in the assay with Rattus norvegicus [1] (po), at 10 mg/kg the inhibition in vivo was 24%. The molecule further returned an inhibition in vivo at 30 mg/kg in the assay with Rattus norvegicus [2] of 85%.
In the assay on Rattus norvegicus [1] (po), `O=C(Cn1ccnc1)NC1c2ccccc2OCc2ncccc21` (stereo not given) showed an inhibition in vivo at 10 mg/kg of 6%. Also, the inhibition in vivo at 30 mg/kg with Rattus norvegicus [2] stood at 12%.
In the assay on Rattus norvegicus [1] (po), `c1ccc2c(c1)OCc1ncccc1C2NCCN1CCOCC1` (stereo not given) yielded an inhibition in vivo at 10 mg/kg of 7%. Besides, in the assay on Rattus norvegicus [2], the inhibition in vivo at 30 mg/kg worked out at 73%.
In assay [4], `CCN(CC)CCN(CC)C1c2ccccc2OCc2ncccc21` (stereo not given) had an inhibition of 15%. Further, in the assay on Rattus norvegicus [2], 30 mg/kg produced 33% inhibition in vivo.
As for `CCN(CC)CCNC1c2ccccc2Oc2ncccc21` (stereo not given), testing at 10 mg/kg in the assay with Rattus norvegicus [1] (po) gave an inhibition in vivo of 18%. The molecule also returned an inhibition in vivo at 30 mg/kg in the assay with Rattus norvegicus [2] of under 60%.
With `CCN(CC)CCNC1c2ccccc2SCc2ncccc21` (stereo not given), at 30 mg/kg the inhibition in vivo with Rattus norvegicus [2] was 19%.
`CCN(CC)CCNC1c2ccccc2OCc2ncccc21` (single isomer, unassigned) [listing 1 of 2 here] came in with an inhibition constant (Ki) in assay [5] of 1100 nM. In the assay on Rattus norvegicus [1] (route oral), this molecule displayed an Inhibition of under 55%.
With `CC1CCCC(C)N1CCNC1c2ccccc2OCc2ncccc21` (stereo not given), in assay [3], the inhibition turned out to be 3%. Besides, in the assay on Rattus norvegicus [2], the inhibition in vivo at 30 mg/kg is under 64%.
In the case of `c1ccc2c(c1)OCc1ncccc1C2NCCN1CCCCC1` (stereo not given), in the assay on Rattus norvegicus [2], the inhibition in vivo at 30 mg/kg is 52%.
In the case of `NCCNC1c2ccccc2OCc2ncccc21` (stereo not given), in the assay with Rattus norvegicus [2], testing at 30 mg/kg gave an inhibition in vivo of 19%.
`CN/C(=N\CCSCc1nc[nH]c1C)NC#N` [CIMETIDINE] returned an inhibition in vivo at 10 mg/kg with Rattus norvegicus [1] (route oral) of 33%. For the same molecule, the inhibition in vivo at 30 mg/kg with Rattus norvegicus [2] is under 39%.
`CCN(CC)CCNC1c2ccccc2OCc2ncccc21` (stereo in doubt; 11) came in with an inhibition constant Ki in assay [5] of 1600 nM. In addition, in the assay with Rattus norvegicus [1] (route oral), the Inhibition was 65% and 57%. Testing at 30 mg/kg with Rattus norvegicus [2] gave an inhibition in vivo of 85%.
On to `CCN(CC)CCCNC1c2ccccc2OCc2ncccc21` (stereo not given), for which the inhibition in vivo at 10 mg/kg in the assay with Rattus norvegicus [1] (po) came to 34%. Moreover, testing at 30 mg/kg in the assay on Rattus norvegicus [2] gave an inhibition in vivo of 55%.
In turn, `CC(C)N(CC(=O)NC1c2ccccc2OCc2ncccc21)C(C)C` (stereo not given) had an inhibition in assay [6] of 12%. Moreover, at 10 mg/kg the inhibition in vivo with Rattus norvegicus [1] (po) was 17%. In the assay with Rattus norvegicus [2], the inhibition in vivo at 30 mg/kg was under 45%.
As to `CCN(CC)CCNC1c2cc(Cl)ccc2OCc2ncccc21` (stereo not given), in the assay on Rattus norvegicus [2], the inhibition in vivo at 30 mg/kg was 30%.
`CCN(CC)CCNC1c2ccccc2OCc2ncccc21` (single isomer, unassigned) [listing 2 of 2 here] showed an inhibition in assay [4] of 38%.
In the assay on Rattus norvegicus [1] (po), `CCN(CC)CCNC1c2cc(F)ccc2OCc2ncccc21` (stereo not given) had an inhibition in vivo at 10 mg/kg of under 53%. Also, in the assay with Rattus norvegicus [2], the inhibition in vivo at 30 mg/kg is under 87%.
`CCN1CCCC(NC2c3ccccc3OCc3ncccc32)C1` (stereo not given) displayed an inhibition in vivo at 30 mg/kg in the assay with Rattus norvegicus [2] of 67%.
With `CC(C)N(CCNC1c2ccccc2OCc2ncccc21)C(C)C` (stereo not given), at 10 mg/kg the inhibition in vivo in the assay on Rattus norvegicus [1] (po) was 61%. In the assay on Rattus norvegicus [2], this molecule gave an inhibition in vivo at 30 mg/kg of 88%.
`CCN(CC)CCN(C(C)=O)C1c2ccccc2OCc2ncccc21` (stereo not given) returned an inhibition in vivo at 30 mg/kg in the assay on Rattus norvegicus [2] of 0%.
As to `CCN(CC)CCNC1c2cc(C)ccc2OCc2ncccc21` (stereo not given), 30 mg/kg produced 40% inhibition in vivo in the assay on Rattus norvegicus [2].
With `CCN(CC)CC(=O)NC1c2ccccc2OCc2ncccc21` (stereo not given), in the assay on Rattus norvegicus [1] (po), the inhibition in vivo at 10 mg/kg is 10%. Besides, at 30 mg/kg the inhibition in vivo with Rattus norvegicus [2] was 16%.
As to `CCN(CC)CCNC1c2ccccc2OCc2ncccc21` (single isomer, unassigned; (+)), in assay [5], the inhibitory constant (Ki) amounted to 3000 nM. The molecule further returned an inhibition in vivo at 10 mg/kg in the assay on Rattus norvegicus [1] (po) of under 63%.
In the case of `CCN(CC)CC(C)NC1c2ccccc2OCc2ncccc21` (stereo not given), at 30 mg/kg the inhibition in vivo in the assay on Rattus norvegicus [2] was 62%.
`CCN(CC)CCNC1c2cccnc2COc2c(C)cccc21` (stereo not given): in the assay with Rattus norvegicus [1] (po), the inhibition in vivo at 10 mg/kg was under 36%. The molecule further returned an inhibition in vivo at 30 mg/kg in the assay with Rattus norvegicus [2] of under 48%.
For `c1cncc(NC2c3ccccc3OCc3ncccc32)c1` (stereo not given), the inhibition in vivo at 30 mg/kg with Rattus norvegicus [2] is 15%.
Consider `CN1CCN(C2c3ccccc3OCc3ncccc32)CC1` (stereo not given), for which the inhibition in vivo at 10 mg/kg in the assay on Rattus norvegicus [1] (route oral) was 28%. Besides, in the assay on Rattus norvegicus [2], the inhibition in vivo at 30 mg/kg is 76%.
As to `c1ccc2c(c1)OCc1ncccc1C2NC1CN2CCC1CC2` (stereo not given), the inhibition in vivo at 30 mg/kg in the assay on Rattus norvegicus [2] came out at 36%.
